From PubChem BioAssay
Active and inactive are the calls of the source.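 Rule for the calls, unless noted: active = viability at or below 10% of carrier control in both of two separate runs; inconclusive = viability at or below 10% in only one of the two runs; inactive = the rest.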

Tests used:
[1] = Her2 expression decrease, cell viability multiplex – SKBR3 breast tumor cells, AlphaScreen, ATP viability, primary screen (AID 461;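 active = Her2 level under about 52% in both replicate screens, with viability over 70% of control, limit read from the data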;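 for Her2 level: lower value means less Her2 protein in the cells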;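 for viability: percent of carrier control wells set as 100% viability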); settings: SKBR3 Her2 protein level, 18-24 h, measured here: SKBR3 viability, ATP luminescence, at 10 µM
[2] = molecular target: Receptor tyrosine-protein kinase erbB-2 (Homo sapiens) (UniProt P04626); assay: as above; settings: 18-24 h, at 10 µM, stronger effect = lower value
[3] = reduced viability of SK-BR-3 breast cancer cells – cell-based, 24 h, human, pilot screen (AID 572); settings: SK-BR-3 viability, CellTiter-Glo luminescence, at 10 µM, stronger effect = lower value;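 note: compound exposure lasted between 18 and 24 h rather than exactly 24 h; 100% = carrier-treated control wells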
[4] = HUVEC growth inhibition – cell-based, human, primary screen (AID 575;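 active = viability at or below 30% in both replicate assays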;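 note: 100% = median of untreated cell wells with 0.1% DMSO on each plate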); settings: HUVEC proliferation, CellTiter-Glo luminescence, 72 h; at 10 µM; stronger effect = lower value
How it was run: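 material = primary HUVEC, no more than 12 passages | input = 1250 cells per well | controls = vehicle and MePR control wells | measured by = CTG luminescence | times = 72 h compound incubation | format = collagen-coated 384-well format | read-out = % viability vs DMSO wells | doses = single 10 µM dose, 0.1% DMSO, from 5x medium stock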

[5] = H69AR cell proliferation blockers – human, duplicate replicates, primary screen (AID 580;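 active = viability at or under a set limit in both replicates, limit being median viability minus 3 SD, cut at about 48% in these data, passing the limit was not always enough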;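 note: 100% = mean luminescence of untreated wells and 0% = no signal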); settings: H69AR lung tumor cells viability, ATP luminescence, 72 h; at 10 µM; stronger effect = lower value
[6] = MRP1 drug-resistance reversers in H69AR cells – cell-based, doxorubicin co-treatment, pilot screen (AID 601;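 active = viability loss from added drug above about 55%, and viability with drug at most 40%, in both replicates, limit read from the data, passing the limit was not always enough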); settings: CellTiter-Glo, 72 h, at 10 µM; for differential viability (reversal): stronger effect = higher value
[7] = yeast transport mutant growth inhibition pilot in 384-well plates, post-Golgi transport modulator project (AID 636; in the data active = inhibition above about 31%); settings: absorbance 615 nm, about 18 h, stronger effect = higher value
[8] = growth suppression of yeast trafficking mutant, preliminary HTS, modulators of trafficking downstream of Golgi apparatus project, 1536-format plate, OD 615 nm (AID 637; in the data active = inhibition above about 30%); settings: yeast transport mutant growth, absorbance 615 nm, 18 h; stronger effect = higher value
[9] = H69AR cells + 2 uM doxorubicin, measured here: viability with 2 uM doxorubicin, stronger effect = lower value
[10] = H69AR cells, compound alone cytotoxicity

Chain of Receptor tyrosine-protein kinase erbB-2 (Homo sapiens) (P04626 whole entry, looked up): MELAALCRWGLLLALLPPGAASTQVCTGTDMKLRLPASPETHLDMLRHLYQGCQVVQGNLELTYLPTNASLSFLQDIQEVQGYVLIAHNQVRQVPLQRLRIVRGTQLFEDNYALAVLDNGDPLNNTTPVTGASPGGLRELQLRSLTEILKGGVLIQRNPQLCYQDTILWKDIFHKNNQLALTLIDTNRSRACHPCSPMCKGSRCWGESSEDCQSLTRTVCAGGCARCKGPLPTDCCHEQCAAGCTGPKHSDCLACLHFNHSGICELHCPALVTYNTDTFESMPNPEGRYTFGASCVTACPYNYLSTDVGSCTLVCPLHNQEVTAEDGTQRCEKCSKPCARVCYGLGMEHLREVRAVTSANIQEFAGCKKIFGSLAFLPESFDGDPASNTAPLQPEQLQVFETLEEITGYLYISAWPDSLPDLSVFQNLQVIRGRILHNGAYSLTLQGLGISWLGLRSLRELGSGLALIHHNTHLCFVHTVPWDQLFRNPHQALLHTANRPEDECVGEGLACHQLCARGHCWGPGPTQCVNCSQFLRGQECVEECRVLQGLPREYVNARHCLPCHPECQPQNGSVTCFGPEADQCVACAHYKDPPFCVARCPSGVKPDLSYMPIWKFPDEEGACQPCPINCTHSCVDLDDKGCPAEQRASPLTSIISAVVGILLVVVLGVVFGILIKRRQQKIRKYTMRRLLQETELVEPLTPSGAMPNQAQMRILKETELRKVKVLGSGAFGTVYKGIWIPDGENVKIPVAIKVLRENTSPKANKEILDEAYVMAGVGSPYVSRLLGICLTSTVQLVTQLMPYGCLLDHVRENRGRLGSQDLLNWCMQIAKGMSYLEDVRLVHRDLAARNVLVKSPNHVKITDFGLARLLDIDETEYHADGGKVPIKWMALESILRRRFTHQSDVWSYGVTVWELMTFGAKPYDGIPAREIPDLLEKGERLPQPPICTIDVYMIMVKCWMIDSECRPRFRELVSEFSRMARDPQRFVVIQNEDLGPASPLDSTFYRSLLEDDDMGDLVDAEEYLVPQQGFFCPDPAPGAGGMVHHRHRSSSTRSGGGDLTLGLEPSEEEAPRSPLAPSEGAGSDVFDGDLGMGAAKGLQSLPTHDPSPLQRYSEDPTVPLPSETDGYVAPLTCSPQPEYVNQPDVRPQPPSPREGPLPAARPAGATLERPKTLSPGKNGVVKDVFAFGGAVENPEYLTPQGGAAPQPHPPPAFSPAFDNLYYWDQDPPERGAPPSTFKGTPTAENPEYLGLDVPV

SMILES	viability [1] [%]	Her2 level [2]	viability [3]	viability [4]	viability [5]	differential viability (reversal) ([6]; H69AR cells + 2 uM doxorubicin)	viability [6, 9] [%]	viability [6, 10] [%]	inhibition [7]	inhibition [8]
CC(C)(C)OC(=O)NC(CCNC=C1C(=O)OC(C)(C)OC1=O)C(=O)O (stereo not given)	105	92.5% (inactive)	105% (inactive)	104% (inactive)	101% (inactive)	11.6% (inactive)	89.2	101	-7.03% (inactive)	-3.5% (inactive)
Cc1cc(C)n(-c2nc(C)nc3sc4c(c23)CCC(C)C4)n1 (stereo not given)	92.5	108% (inactive)	92.5% (inactive)	80.8% (inactive)	96.4% (inactive)	-0.45% (inactive)	96.8	96.4	-1.04% (inactive)	-13.8% (inactive)
COc1cc(C2C(C(=O)c3ccc(C)o3)=C(O)C(=O)N2c2cc(C)on2)cc(Br)c1O (stereo not given)	102	93% (inactive)	102% (inactive)	99.8% (inactive)	95.7% (inactive)	8.72% (inactive)	86.9	95.7	-1.97% (inactive)	-3.49% (inactive)
Cc1cc(Cl)ccc1OCCCC(=O)NO	80.5	76% (inactive)	80.5% (inactive)	71.3% (inactive)	2.07% (active)	-20.7% (inactive)	22.7	2.07	2.18% (inactive)	3.83% (inactive)
O=C1CC(N2CCOCC2)C(=O)N1c1ccc2c(c1)OCO2 (stereo not given)	102	92.5% (inactive)	102% (inactive)	92% (inactive)	104% (inactive)	-4.17% (inactive)	108	104	-2.11% (inactive)	0.32% (inactive)
C=CCn1c(SCC(=O)Nc2ccccc2OC)nnc1-c1ccco1	95	89.5% (inactive)	95% (inactive)	95.2% (inactive)	67.7% (inactive)	-16.8% (inactive)	84.5	67.7	-4.67% (inactive)	2.9% (inactive)
c1ccc(CNc2ccc3c(c2)ncn3C2CCCCC2)nc1	97	107% (inactive)	97% (inactive)	96% (inactive)	96.8% (inactive)	2.95% (inactive)	93.8	96.8	-1.05% (inactive)	-2.73% (inactive)
CCOc1ccc(C(=O)N2CCN(c3ccccc3)CC2)cc1OCC	104	102% (inactive)	104% (inactive)	90% (inactive)	83.5% (inactive)	-14.8% (inactive)	98.3	83.5	2.47% (inactive)	9.51% (inactive)
Cc1ccc(S(=O)(=O)N2CCOCC2)cc1C(=O)Nc1ccccn1	87	83% (inactive)	87% (inactive)	110% (inactive)	93.8% (inactive)	7.62% (inactive)	86.1	93.8	-6.76% (inactive)	-3.17% (inactive)
Cc1cccc(OCC(=O)N(Cc2cccs2)C2CCS(=O)(=O)C2)c1C (stereo not given)	96.5	83.5% (inactive)	96.5% (inactive)	72.8% (inactive)	94.6% (inactive)	3.22% (inactive)	91.4	94.6	-6.35% (inactive)	3.02% (inactive)
O=C(NC(C(=O)c1ccccc1)n1ccc(=O)[nH]c1=O)c1ccccc1 (stereo not given)	98.5	99% (inactive)	98.5% (inactive)	98.8% (inactive)	91.2% (inactive)	6.79% (inactive)	84.4	91.2	-0.93% (inactive)	23.1% (inactive)
Cc1cc(NC(=O)CSc2nccn2-c2ccc(F)cc2)no1	85.5	81.5% (inactive)	85.5% (inactive)	83.4% (inactive)	104% (inactive)	15.8% (inactive)	88.4	104	-2.99% (inactive)	-3.17% (inactive)
C=CCOc1nc2c(c(=O)n(C)c(=O)n2C)n1Cc1c(Cl)cccc1Cl	97.5	83% (inactive)	97.5% (inactive)	94.9% (inactive)	80.4% (inactive)	62% (active)	18.3	80.4	-3.92% (inactive)	11.9% (inactive)
CC(=O)c1ccc(NS(=O)(=O)c2ccccc2)cc1	95	137% (inactive)	95% (inactive)	91.5% (inactive)	98.6% (inactive)	7.02% (inactive)	91.6	98.6	4.42% (inactive)	5.33% (inactive)
COC(=O)C1=C(C)n2nnnc2NC1c1ccc(Cl)cc1 (stereo not given)	92	107% (inactive)	92% (inactive)	90.4% (inactive)	95.3% (inactive)	8.47% (inactive)	86.8	95.3	-0.39% (inactive)	1.83% (inactive)
CCc1ccccc1NC(=O)CSc1nc2n[nH]c(C)c2c(=N)n1-c1ccc(OC)cc1	98.5	77.5% (inactive)	98.5% (inactive)	66.4% (inactive)	80% (inactive)	-2.23% (inactive)	82.3	80	-5.92% (inactive)	6.51% (inactive)

SMILES	viability [1] [%]	Her2 level [2]	viability [3]	viability [4]	viability [5]	differential viability (reversal) ([6]; H69AR cells + 2 uM doxorubicin)	viability [6, 9] [%]	viability [6, 10] [%]	inhibition [7]	inhibition [8]
O=C(NCC(c1cccnc1)N1CCN(c2ccccc2)CC1)c1ccc2c(c1)OCO2 (stereo not given)	92	94% (inactive)	92% (inactive)	105% (inactive)	90.8% (inactive)	-7.41% (inactive)	98.2	90.8	-4.46% (inactive)	12.9% (inactive)
CCOC(=O)CNC(=O)CSc1nc(N)cc(N)n1	92	96% (inactive)	92% (inactive)	113% (inactive)	96.7% (inactive)	0.07% (inactive)	96.6	96.7	-4.27% (inactive)	-9.84% (inactive)
Cn1c(-n2c(-c3ccco3)nc3ccccc3c2=O)nc2ccccc21	83	98% (inactive)	83% (inactive)	89.9% (inactive)	90.3% (inactive)	5.28% (inactive)	85	90.3	-1.47% (inactive)	6.56% (inactive)
C=Cn1nc(C)c2ccccc2c1=O	112	117% (inactive)	112% (inactive)	105% (inactive)	90.1% (inactive)	4.88% (inactive)	85.2	90.1	-3.33% (inactive)	-7.83% (inactive)
CCCCNC(=O)CN(C1CCCCC1)S(C)(=O)=O	104	107% (inactive)	104% (inactive)	101% (inactive)	103% (inactive)	11% (inactive)	92.4	103	-4.47% (inactive)	-0.16% (inactive)
Cc1ccc2cc3cc(C(=O)NCCN4CCOCC4)oc3nc2c1	99	79.5% (inactive)	99% (inactive)	86% (inactive)	96.6% (inactive)	9.98% (inactive)	86.6	96.6	-5.13% (inactive)	8.67% (inactive)
Cc1cc(Br)ccc1NC(=O)CNC(=O)CSc1n[nH]c(N)n1	110	89.5% (inactive)	110% (inactive)	99.3% (inactive)	104% (inactive)	16.3% (inactive)	87.3	104	-6.22% (inactive)	8.41% (inactive)
O=C(Cn1ccc2ccccc2c1=O)NCCC(=O)N1CCN(C(=O)c2ccco2)CC1	89.5	109% (inactive)	89.5% (inactive)	102% (inactive)	98.1% (inactive)	6.74% (inactive)	91.4	98.1	-1.6% (inactive)	-2.3% (inactive)
Cn1c(=O)c2c(nc(Br)n2CCSc2ncccn2)n(C)c1=O	98	114% (inactive)	98% (inactive)	106% (inactive)	103% (inactive)	21.7% (inactive)	81.1	103	-1.87% (inactive)	-10.2% (inactive)
COc1ccc(N2CCN(C(c3cccs3)C(C)NC(=O)c3ccco3)CC2)cc1 (stereo not given)	90	76.5% (inactive)	90% (inactive)	82.1% (inactive)	86.3% (inactive)	-4.01% (inactive)	90.3	86.3	-4.53% (inactive)	-0.16% (inactive)
CC1(C)CC(=O)C2=C(C1)OC(=O)C2(NC(=O)c1cccs1)C(F)(F)F (stereo not given)	102	83% (inactive)	102% (inactive)	88.3% (inactive)	98% (inactive)	3.83% (inactive)	94.2	98	-4.05% (inactive)	12.2% (inactive)
COc1ccc(OC)c(NC(=O)CCN2CCN(c3ccccc3F)CC2)c1	94.5	106% (inactive)	94.5% (inactive)	90.8% (inactive)	97.8% (inactive)	13.1% (inactive)	84.7	97.8	-4.93% (inactive)	-8.39% (inactive)
O=C(Cn1cnc2c(nnn2-c2ccc(F)cc2)c1=O)N1CCCc2ccccc21	101	117% (inactive)	101% (inactive)	90.5% (inactive)	103% (inactive)	16.3% (inactive)	86.6	103	-9.59% (inactive)	-2.7% (inactive)
CCCCOc1cc(=O)[nH]c(=O)[nH]1	108	99% (inactive)	108% (inactive)	95.2% (inactive)	102% (inactive)	8.32% (inactive)	93.4	102	-2.11% (inactive)	-7.33% (inactive)
O=S(=O)(NC1=NCCC1)c1cccs1	106	94% (inactive)	106% (inactive)	114% (inactive)	107% (inactive)	15.3% (inactive)	91.2	107	-5.68% (inactive)	-2.67% (inactive)
COc1cc(N2C(=O)CSC23C(=O)Nc2ccccc23)cc(OC)c1OC (stereo not given)	95.5	105% (inactive)	95.5% (inactive)	79.7% (inactive)	95.7% (inactive)	7.86% (inactive)	87.8	95.7	-1.97% (inactive)	-5.81% (inactive)
